In ChEMBL document CHEMBL1123113, “"Reverse" and "symmetrical" analogues of actinomycin D: metabolic activation and in vitro and in vivo tumor growth inhibitory activities” (J Med Chem, 1985):
Values joined by “and” are separate entries in the source; they are usually repeats but may differ in a detail not shown here. Equal entries are not always repeated.

Assays:
[1] = IC50 DNA/IC50 RNA ratio of the compound; assay type: functional
How it was run: (§1)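 P388 cells were exposed for 1 h. IC50 (µM) was taken as 50% reduction of methyl-[3H]thymidine (DNA) or 2-[14C]uridine (RNA) incorporation into acid-precipitable material. The ratio is IC50 DNA divided by IC50 RNA.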

Rattus norvegicus [2] = species: Rattus norvegicus; experiment: (§2) Compound tested for adrenochrome formation in rat hepatic mycrosomal incubation; assay type: functional
How it was run: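 Adrenochrome assay for superoxide: epinephrine in 0.01 N HCl plus 300 µg of phenobarbital-induced rat liver microsomes at 37 °C. NADPH 0.4 mM was added to the sample side 1 min later, and the rate was read at 480 nm (ε 4.02 mM−1 cm−1). Drugs were at ≤100 µM, made in 150 mM KCl–50 mM Tris, pH 7.4. Percent stimulation is over basal rate, in triplicate.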

Rattus norvegicus [3] = species: Rattus norvegicus; experiment: (§3) Compound tested for NADPH oxidation in rat hepatic mycrosomal incubation; assay type: functional
How it was run: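 Phenobarbital-induced male Sprague-Dawley rat liver microsomes were placed in both cuvettes, without epinephrine. NADPH 0.4 mM was added to the sample side only, and absorbance was read at 340 nm. Percent stimulation = (drug rate − basal)/basal × 100. Values are the average ± standard errors of triplicates.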

Mus musculus [4] = experiment: In vivo antitumor activity was determined against P388 leukemia mice as number of mice survived after administration of 1200 ug/Kg dose of compound; Value represented as no of survivors/ treated = 0/8; assay type: functional
Mus musculus [5] = experiment: Antitumor activity against B16 melanoma in terms of percentage increase in life span in mice at an optimal dose of 1200 ug/kg administered ip; assay type: functional
Mus musculus [6] = experiment: In vivo antitumor activity was determined against B16 melanoma mice as number of mice survived after administration of 1200 ug/Kg dose of compound; Value represented as no of survivors/ treated = 1/9; assay type: functional
Mus musculus [7] = experiment: Antitumor activity against P388 leukemia cells in terms of median survival time of mice at an optimal dose of 1200 ug/kg administered ip; assay type: functional
Mus musculus [8] = experiment: Antitumor activity against B16 melanoma in terms of median survival time of mice at an optimal dose of 1200 ug/kg administered ip; assay type: functional
CCRF-CEM = experiment: Inhibitory dose required for the inhibition of human lymphoblastic leukemia cells(CCRF-CEM); assay type: functional; conditions: read-out: ID50 (the source's name)
Mus musculus [9] = experiment: Antitumor activity against P388 leukemia cells in terms of percentage increase in life span in mice at an optimal dose of 1200 ug/kg administered ip; assay type: functional
Mus musculus [10] = species: Mus musculus; experiment: Dose providing an increase in the life span of 45% over control in P388 tumor bearing mice; assay type: functional; conditions: read-out: MED
How it was run: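 MED is the ip dose in mg/kg, given on days 1, 5 and 9 starting 1 day after implantation, that gives a 45% increase in life span over control in P388-bearing mice. It was derived from plotted log-dose response data.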

[11] = Therapeutic index ([…]) value of the compound; conditions: read-out: TI
How it was run: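 MED is the dose giving a 45% increase in life span over control in male BDF1 mice implanted ip with 10^6 P388 cells and treated ip on days 1, 5 and 9. MTD is the 21-day LD10 in tumor-free male BDF1 mice (18–22 g), dosed ip on the same days. Both values come from plotted log-dose response data.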

Mus musculus [12] = experiment: In vivo antitumor activity was determined against B16 melanoma mice as number of mice survived after administration of 250 ug/Kg dose of compound; Value represented as no of survivors/ treated = 2/9; assay type: functional
[13] = Minimum tolerated dose is the lethal dose for 10% normal mice for deaths during 21 days; assay type: ADME, organism-based; conditions: mouse, in vivo
How it was run: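 Tumor-free male BDF1 mice (18–22 g) received a broad dose range ip in 5% dimethyl sulfoxide-saline on days 1, 5 and 9. Deaths were recorded over 21 days. The LD10 (dose killing 10% of animals) was calculated from a plot of log-dose vs. percent mortality.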

Mus musculus [14] = experiment: In vivo antitumor activity was determined against P388 leukemia mice as number of mice survived after administration of 300 ug/Kg dose of compound; Value represented as no of survivors/ treated = 0/8; assay type: functional
P388 [15] = experiment: Inhibition of DNA synthesis was measured as the concentration required to cause 50% reduction (in 1h) in methyl [3H]thymidine incorporation into acid precipitable material using P388 cells; assay type: functional; conditions: Mus musculus, read-out: ID50 (the source's name); how it was run: as §1
Mus musculus [16] = experiment: Antitumor activity against P388 leukemia cells in terms of percentage increase in life span in mice at an optimal dose of 300 ug/kg administered ip; assay type: functional
Mus musculus [17] = experiment: Antitumor activity against B16 melanoma in terms of median survival time of mice at an optimal dose of 250 ug/kg administered ip; assay type: functional
Mus musculus [18] = species: Mus musculus; experiment: Antitumor activity against B16 melanoma in terms of percentage increase in life span in mice after 65 days; assay type: functional
P388 [19] = experiment: Inhibition of RNA synthesis was measured as the concentration required to cause 50% reduction (in 1h) in 2-[14C]uridine incorporation into acid precipitable material using P388 cells; assay type: functional; conditions: Mus musculus, P388, 1 h; read-out: ID50 (the source's name)
Mus musculus [20] = experiment: Antitumor activity against P388 leukemia cells in terms of median survival time of mice at an optimal dose of 300 ug/kg administered ip; assay type: functional
Rattus norvegicus [21] = species: Rattus norvegicus; experiment: as §2; assay type: functional; remark: listed apart in the source
How it was run: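 Superoxide read as adrenochrome from epinephrine (in 0.01 N HCl) with phenobarbital-induced rat liver microsomes (300 µg) at 37 °C; NADPH 0.4 mM added to sample cuvette after 1 min. Rate at 480 nm (ε 4.02 mM-1 cm-1); drug ≤100 µM in 150 mM KCl-50 mM Tris pH 7.4; % stimulation over basal rate; triplicate, mean ± standard error.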

Rattus norvegicus [22] = species: Rattus norvegicus; experiment: as §3; assay type: functional; remark: listed apart in the source
How it was run: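 Phenobarbital-induced rat liver microsomes (300 µg), 37 °C, no epinephrine; NADPH 0.4 mM added to sample cuvette only. A340 followed; % oxidation = (1 − A340/A'340)×100 vs cuvette not activated by microsomes; % stimulation = (drug rate − basal rate)/basal rate ×100. Drugs in 150 mM KCl-50 mM Tris pH 7.4; triplicate analyses, mean ± standard error.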

Cc1c2oc3c(C)c4oc(-c5ccccc5)nc4c(C(=O)N[C@H]4C(=O)N[C@@H](C(C)C)C(=O)N5CCC[C@H]5C(=O)N(C)CC(=O)N(C)[C@H](C(C)C)C(=O)O[C@H]4C)c3nc-2c(C(=O)N[C@@H]2C(=O)N[C@H](C(C)C)C(=O)N3CCC[C@@H]3C(=O)N(C)CC(=O)N(C)[C@@H](C(C)C)C(=O)O[C@@H]2C)c(N)c1=O
Ratio [1]: 11.4

CCN(CC)C(=O)c1cc(=O)c(C)c2oc3c(C)c4oc(-c5ccccc5)nc4c(C(=O)N(CC)CC)c3nc1-2
adrenochrome formation (Rattus norvegicus [2]): 2.13 nM min-1 (mg of protein)-1 | NADPH oxidation (Rattus norvegicus [3]): 8.9 nM min-1 (mg of protein)-1

Cc1c2oc3c(C)c(O)c(N)c(C(=O)N[C@@H]4C(=O)N[C@H](C(C)C)C(=O)N5CCC[C@H]5C(=O)N(C)CC(=O)N(C)[C@@H](C(C)C)C(=O)O[C@@H]4C)c3nc-2c(C(=O)N[C@@H]2C(=O)N[C@H](C(C)C)C(=O)N3CCC[C@H]3C(=O)N(C)CC(=O)N(C)[C@@H](C(C)C)C(=O)O[C@@H]2C)cc1=O
Survivors (Mus musculus [4]): 0 | ILS at 1.2 mg/kg (Mus musculus [5]): 52% | Survivors (Mus musculus [6]): 1 | MST (Mus musculus [7]): 26 days | MST (Mus musculus [8]): 44 days | adrenochrome formation (Rattus norvegicus [2]): 7.29 nM min-1 (mg of protein)-1 | NADPH oxidation (Rattus norvegicus [3]): 29.9 nM min-1 (mg of protein)-1 | IC50 (CCRF-CEM): 1000 nM | ILS at 1.2 mg/kg (Mus musculus [9]): 136% | minimal effective dose (Mus musculus [10]): 0.275 mg/kg

Cc1c2oc3c(C)ccc(C(=O)N[C@@H]4C(=O)N[C@H](C(C)C)C(=O)N5CCC[C@H]5C(=O)NCC(=O)N[C@@H](C(C)C)C(=O)O[C@@H]4C)c3nc-2c(C(=O)N[C@@H]2C(=O)N[C@H](C(C)C)C(=O)N3CCC[C@H]3C(=O)NCC(=O)N[C@@H](C(C)C)C(=O)O[C@@H]2C)c(N)c1=O [ACTINOMYCITIN]
selectivity ratio [11]: 4 | Survivors (Mus musculus [12]): 2 | MTD at 504 h [13]: 0.25 mg/kg | Survivors (Mus musculus [14]): 0 | IC50 (P388 [15]): 1.12 nM | ILS at 0.3 mg/kg (Mus musculus [16]): 136% | MST (Mus musculus [17]): 43 range | ILS (Mus musculus [18]): 48% | IC50 (P388 [19]): 0.05 nM | adrenochrome formation (Rattus norvegicus [2]): 2.11 nM min-1 (mg of protein)-1 and 2.29 nM min-1 (mg of protein)-1 | NADPH oxidation (Rattus norvegicus [3]): 9.11 nM min-1 (mg of protein)-1 and 10.01 nM min-1 (mg of protein)-1 | IC50 (CCRF-CEM): 50 nM | minimal effective dose (Mus musculus [10]): 0.0625 mg/kg | MST (Mus musculus [20]): 26 days

CCN(CC)C(=O)c1c2nc3c(C(=O)N(CC)CC)c(N)c(O)c(C)c3oc-2c(C)c(=O)c1N
adrenochrome formation (Rattus norvegicus [21]): 2.13 nM min-1 (mg of protein)-1 | NADPH oxidation (Rattus norvegicus [22]): 8.9 nM min-1 (mg of protein)-1

Cc1nc2c(C(=O)N[C@H]3C(=O)N[C@@H](C(C)C)C(=O)N4CCC[C@H]4C(=O)N(C)CC(=O)N(C)[C@H](C(C)C)C(=O)O[C@H]3C)c3nc4c(C(=O)N[C@@H]5C(=O)N[C@H](C(C)C)C(=O)N6CCC[C@@H]6C(=O)N(C)CC(=O)N(C)[C@@H](C(C)C)C(=O)O[C@@H]5C)c(N)c(=O)c(C)c-4oc3c(C)c2o1
Ratio [1]: 11.2

Cc1c2oc3c(C)ccc(C(=O)N[C@@H]4C(=O)N[C@H](C(C)C)C(=O)N5CCC[C@@H]5C(=O)NCC(=O)N[C@@H](C(C)C)C(=O)O[C@@H]4C)c3nc-2c(C(=O)N[C@H]2C(=O)N[C@@H](C(C)C)C(=O)N3CCC[C@H]3C(=O)NCC(=O)N[C@H](C(C)C)C(=O)O[C@H]2C)c(N)c1=O
Ratio [1]: 22.4
